What was measured:
[1] = (§1) Resistance index as the ratio of IC50 value against LoVo/Dx to that of LoVo cell lines.; assay type: functional
In short: (§2)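 LoVo and LoVo/Dx, each seeded 2.5 × 10^4 cells/mL, preincubated 24 h, exposed to drug 144 h; MTT formazan read at 570 nm. Resistance index = IC50 in LoVo/Dx divided by IC50 in LoVo.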

LoVo [2] = assay: Inhibitory activity against human colon adenocarcinoma cell line LoVo.; assay type: functional, cell-based
In short: (§3)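 LoVo and doxorubicin-resistant LoVo/Dx grown in Ham's F12 with 10% FCS, glutamine, BME vitamins, HEPES, pen/strep; 37 °C, CO2, mycoplasma-checked by DAPI. Seeded 2.5 × 10^4 cells/mL, preincubated 24 h, then drug exposure 144 h. MTT read-out at 570 nm; IC50 (μg/mL) as concentration inhibiting growth by 50%, at least three runs averaged.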

LoVo [3] = assay: (§4) Inhibitory activity against human colon adenocarcinoma cell line LoVo/Dx.; assay type: functional, cell-based; in short: as §3
Nucleic Acid [4] = assay: dichroism data for visible band in the compound to DNA in ETN.; assay type: nucleic-acid assay; conditions: Bos taurus
In short: (§5)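 Dichroism in Tris-EDTA-NaCl buffer, ionic strength 0.1, pH 7.0, 25 °C. CD given as Δε from ellipticity, path length and molar concentration. Linear dichroism with DNA oriented in rotating quartz cell at 600-800 rpm, four accumulations; ligand orientation angle derived from ligand/DNA reduced LD ratio, taking bases at 90°.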

HT-1080 [5] = assay: Inhibitory activity against human tumor cell line HT1080.; assay type: functional, cell-based
In short: (§6)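 Fibrosarcoma HT-1080, colon HT-29, breast MCF-7 and melanoma A-375 adapted to complete RPMI 1640; seeded 2.5 × 10^4 cells/mL, preincubated 24 h, exposed to drug 144 h. MTT assay, formazan dissolved in DMSO, absorbance per well read; IC50 (M) taken as concentration giving 50% growth inhibition.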

MCF7 = assay: Inhibitory activity against human tumor cell line MCF-7 breast adenocarcinoma.; assay type: functional, cell-based; in short: as §6
LoVo [6] = assay: as §1; assay type: functional, Homo sapiens; in short: as §2
HT-29 [7] = assay: Inhibitory activity against human tumor cell line HT-29.; assay type: functional, cell-based; in short: as §6
Nucleic Acid [8] = assay: Ki value was measured for the binding of compound to DNA in ETN.; assay type: nucleic-acid assay, Bos taurus
In short: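 UV-vis titration: DNA added to ligand at fixed concentration in 10 mM Tris, 2 mM EDTA, NaCl to ionic strength 0.15 M, pH 7.0, 25 °C. Bound/free ligand from absorbance at wavelength of largest change (isosbestic points present); intrinsic constant and site size fitted by least squares to the neighbour-exclusion equation.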

A-375 = assay: Inhibitory activity against human tumor cell line […] melanoma.; assay type: functional, cell-based; in short: as §6
HT-1080 [9] = assay: Inhibitory activity against human tumor cell line HT1080; assay type: functional, cell-based; in short: as §6
Nucleic Acid [10] = assay: dichroism data for visible band in the compound to calf thymus DNA in ETN.; assay type: nucleic-acid assay; conditions: Bos taurus; in short: as §5
HT-29 [11] = assay: Inhibitory activity against human tumor cell line HT-29; assay type: functional, cell-based; in short: as §6
HT-1080 [12] = assay: inhibit the cellular growth by 50% was determined against human tumor cell line HT1080.; assay type: functional, cell-based; in short: as §6
HT-29 [13] = assay: as §4; assay type: functional, cell-based; conditions: in the assay text read “HT-29” for “LoVo/Dx”

Structure (SMILES) | IC50 (LoVo [2]) [nM] | IC50 (LoVo [3]) [nM] | RI [1] | also measured
OCCCNc1nnc(NCCCO)c2cc3ccccc3cc12 | > 9600 | 36000 | >3.7 | 
OCCNCCNc1nnc(NCCNCCO)c2cc3ccccc3cc12 | > 8100 | > 260000 |  | 
Cl.O=C1c2ccccc2C(=O)c2c(NCCNCCO)nnc(NCCNCCO)c21 | 2700 | 39000 |  | LD (Nucleic Acid [4]): -0.13; IC50 (HT-1080 [5]): 1300 nM; IC50 (MCF7): 720 nM; RI (LoVo [6]): 14.4; IC50 (HT-29 [7]): 410 nM; Ki (Nucleic Acid [8]): 47000 M⁻¹
O=C1c2ccccc2C(=O)c2c(NCCNCCO)ccc(NCCNCCO)c21 [AMETANTRONE] | 580 | 92000 |  | LD (Nucleic Acid [4]): -0.13; RI (LoVo [6]): 158.6; Ki (Nucleic Acid [8]): 340000 M⁻¹
O=C1c2ccccc2C(=O)c2c(NCc3ccccc3)nnc(NCc3ccccc3)c21 | 1400 | 1300 | 0.9 | 
Cl.Nc1nnc(NCCNCCO)c2c1C(=O)c1ccccc1C2=O |  |  |  | IC50 (HT-1080 [9]): 8.3 nM; IC50 (MCF7): 47 nM; LD (Nucleic Acid [10]): -0.13; Ki (Nucleic Acid [8]): 45000 M⁻¹; IC50 (HT-29 [11]): 5.2 nM; IC50 (A-375): 0.47 nM
O=C1c2ccccc2C(=O)c2c(NCCN3CCCCC3)nnc(NCCN3CCCCC3)c21 | 260 | 1200 | 4.6 | 
CN(C)CCNc1nnc(N)c2c1C(=O)c1ccccc1C2=O |  |  |  | IC50 (HT-1080 [12]): 34 nM; IC50 (HT-29 [13]): 6.5 nM
O=C1c2c(O)ccc(O)c2C(=O)c2c(NCCNCCO)ccc(NCCNCCO)c21 [MITOXANTRONE] | 9.7 | 530 | 54.6 | IC50 (HT-1080 [5]): 66 nM; IC50 (MCF7): 20 nM; IC50 (HT-29 [7]): 17 nM; IC50 (A-375): 26 nM

Further lines, with some results ahead:

IC50 (LoVo [2]) [nM] | IC50 (LoVo [3]) [nM] | Structure (SMILES) | RI [1] | also measured
43 | 6000 | COc1cccc2c1C(=O)c1c(O)c3c(c(O)c1C2=O)C[C@@](O)(C(=O)CO)C[C@@H]3O[C@H]1C[C@H](N)[C@H](O)[C@H](C)O1 [DOXORUBICIN] | 139.5 | 
49 | 1000 | CN(C)CCCNc1nnc(NCCCN(C)C)c2c1C(=O)c1ccccc1C2=O | 20.4 | 
73 | 440 | CN(C)CCNc1nnc(NCCN(C)C)c2c1C(=O)c1ccccc1C2=O.Cl | 6 | IC50 (HT-1080 [5]): 46 nM; IC50 (MCF7): 0.95 nM; IC50 (HT-29 [7]): 9.4 nM; IC50 (A-375): 33 nM
76 | < 2000 | Cl.O=C1c2ccccc2C(=O)c2c(NCCCO)nnc(NCCCO)c21 | <26 | 
180 | 1700 | CCN(CC)CCNc1nnc(NCCN(CC)CC)c2c1C(=O)c1ccccc1C2=O | 9.4 | 

Source: ChEMBL document CHEMBL1128703, “Chromophore-modified antitumor anthracenediones: synthesis, DNA binding, and cytotoxic activity of 1,4-bis[(aminoalkyl)amino]benzo[g]-phthalazine-5,10-diones” (J Med Chem, 1995)
